Reference: ChEMBL document CHEMBL4004834, “Transition State-Based Sialyltransferase Inhibitors: Mimicking Oxocarbenium Ion by Simple Amide” (J Med Chem, 2017)

Key:
[1] = molecular target: T1, Beta-galactoside alpha-2,6-sialyltransferase 1 (Homo sapiens) (UniProt P15907); assay: Inhibition of recombinant human N-terminal His-tagged ST6Gal-1 (44 to 406 residues) at 1 uM using CMP-Neu5Ac as substrate […] by UV/RP-HPLC method
T1 sequence (whole entry): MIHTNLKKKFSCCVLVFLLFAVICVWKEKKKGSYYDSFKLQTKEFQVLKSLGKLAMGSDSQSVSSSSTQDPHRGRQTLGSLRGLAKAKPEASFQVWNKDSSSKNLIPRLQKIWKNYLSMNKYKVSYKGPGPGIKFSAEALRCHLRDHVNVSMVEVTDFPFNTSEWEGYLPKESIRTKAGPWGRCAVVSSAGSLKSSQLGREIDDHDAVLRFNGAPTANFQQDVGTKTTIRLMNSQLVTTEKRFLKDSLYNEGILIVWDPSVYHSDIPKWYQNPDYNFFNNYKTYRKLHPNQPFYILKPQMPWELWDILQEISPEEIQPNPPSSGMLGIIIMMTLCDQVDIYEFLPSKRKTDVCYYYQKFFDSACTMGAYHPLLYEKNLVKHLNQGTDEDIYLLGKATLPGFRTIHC
Outline: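 hST6Gal-I (aa 44-406), 80 ng per reaction, in pH 6.5 Mes buffer with 2 mM MnCl2 and 0.5% Triton X-100. Inhibitor at 1 µM with CMP-Neu5Ac (250 µM stock) and p-nitrophenyl LacNAc acceptor (5 mM stock), 37 °C, 30 min. Quenched by water and 95 °C for 2 min. Product read by RP-HPLC at 300 nm; donor consumption kept below 15%. Duplicates averaged.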

[2] = molecular target: T1, Beta-galactoside alpha-2,6-sialyltransferase 1 (Homo sapiens); assay: Inhibition of recombinant human ST6Gal-1 (44 to 406 residues) assessed as ratio of CMP-Neu5Ac Km to compound Ki […] by UV/RP-HPLC method
[3] = molecular target: T2, Beta-galactoside alpha-2,6-sialyltransferase 1 (Homo sapiens, UniProt P15907); assay: Inhibition of recombinant human N-terminal His-tagged ST6Gal-1 (44 to 406 residues) using CMP-Neu5Ac as substrate […] by UV/RP-HPLC method
T2 sequence (P15907 whole entry): T1 sequence (whole entry)

inhibition [1] [%] | Ratio [2] | Ki [3] [nM] | SMILES
87.6 | 2190 | 19 | Nc1ccn([C@@H]2O[C@H](COP(=O)(O)O[C@@H](c3cccc(Oc4ccccc4)c3)P(=O)(O)O)[C@@H](O)[C@H]2O)c(=O)n1
 | 7.1 |  | Nc1ccn([C@@H]2O[C@H](COP(=O)(O)OC(C3CCCC3)P(=O)(O)O)[C@@H](O)[C@H]2O)c(=O)n1 (some centres undefined)
 |  | 29 | CC(=O)N[C@H]1[C@H](Oc2ccccc2)OC(C(OP(=O)(O)OC[C@H]2O[C@@H](n3ccc(N)nc3=O)[C@H](O)[C@@H]2O)P(=O)(O)O)=C[C@@H]1O (stereo in doubt; 1-h) [listing 1 of 2 here]
 | 1580 |  | CC(=O)N[C@H]1[C@H](Oc2ccccc2)OC(C(OP(=O)(O)OC[C@H]2O[C@@H](n3ccc(N)nc3=O)[C@H](O)[C@@H]2O)P(=O)(O)O)=C[C@@H]1O (stereo in doubt; 1-h) [listing 2 of 2 here]
 |  | 690 | CC(=O)N[C@H]1[C@H](Oc2ccccc2)OC(C(OP(=O)(O)OC[C@H]2O[C@@H](n3ccc(N)nc3=O)[C@H](O)[C@@H]2O)P(=O)(O)O)=C[C@@H]1O (stereo in doubt; 1-l) [listing 1 of 2 here]
 | 67 |  | CC(=O)N[C@H]1[C@H](Oc2ccccc2)OC(C(OP(=O)(O)OC[C@H]2O[C@@H](n3ccc(N)nc3=O)[C@H](O)[C@@H]2O)P(=O)(O)O)=C[C@@H]1O (stereo in doubt; 1-l) [listing 2 of 2 here]
 |  | 200 | Nc1ccn([C@@H]2O[C@H](COP(=O)(O)OC(c3ccccc3)P(=O)(O)O)[C@@H](O)[C@H]2O)c(=O)n1 (stereo in doubt; 2h) [listing 1 of 2 here]
 | 230 |  | Nc1ccn([C@@H]2O[C@H](COP(=O)(O)OC(c3ccccc3)P(=O)(O)O)[C@@H](O)[C@H]2O)c(=O)n1 (stereo in doubt; 2h) [listing 2 of 2 here]
 |  | 1000 | Nc1ccn([C@@H]2O[C@H](COP(=O)(O)OC(c3ccccc3)P(=O)(O)O)[C@@H](O)[C@H]2O)c(=O)n1 (stereo in doubt; 2l) [listing 1 of 2 here]
 | 46 |  | Nc1ccn([C@@H]2O[C@H](COP(=O)(O)OC(c3ccccc3)P(=O)(O)O)[C@@H](O)[C@H]2O)c(=O)n1 (stereo in doubt; 2l) [listing 2 of 2 here]
 | 1490 |  | CC(=O)NC[C@@H]1CCC(OP(=O)(O)OC[C@H]2O[C@@H](n3ccc(N)nc3=O)[C@H](O)[C@@H]2O)(P(=O)(O)O)[C@H]1OCc1ccccc1 (stereo in doubt; 4-h)
 | 87 |  | CC(=O)NC[C@@H]1CCC(OP(=O)(O)OC[C@H]2O[C@@H](n3ccc(N)nc3=O)[C@H](O)[C@@H]2O)(P(=O)(O)O)[C@H]1OCc1ccccc1 (stereo in doubt; 4-l)
 |  | 174 | Nc1ccn([C@@H]2O[C@H](COP(=O)(O)OC(CNC(=O)c3ccccc3)P(=O)(O)O)[C@@H](O)[C@H]2O)c(=O)n1 (stereo in doubt; 5a-l) [listing 1 of 2 here]
61.7 | 239 |  | Nc1ccn([C@@H]2O[C@H](COP(=O)(O)OC(CNC(=O)c3ccccc3)P(=O)(O)O)[C@@H](O)[C@H]2O)c(=O)n1 (stereo in doubt; 5a-l) [listing 2 of 2 here]
 |  | 16 | Nc1ccn([C@@H]2O[C@H](COP(=O)(O)OC(CNC(=O)c3ccccc3)P(=O)(O)O)[C@@H](O)[C@H]2O)c(=O)n1 (stereo in doubt; 5a-s) [listing 1 of 2 here]
88.9 | 2600 |  | Nc1ccn([C@@H]2O[C@H](COP(=O)(O)OC(CNC(=O)c3ccccc3)P(=O)(O)O)[C@@H](O)[C@H]2O)c(=O)n1 (stereo in doubt; 5a-s) [listing 2 of 2 here]
 |  | 122 | Nc1ccn([C@@H]2O[C@H](COP(=O)(O)OC(C(=O)Nc3ccccc3)P(=O)(O)O)[C@@H](O)[C@H]2O)c(=O)n1 (stereo in doubt; 5b-l) [listing 1 of 2 here]

inhibition [1] [%] | Ratio [2] | Ki [3] [nM] | SMILES
67.7 | 341 |  | Nc1ccn([C@@H]2O[C@H](COP(=O)(O)OC(C(=O)Nc3ccccc3)P(=O)(O)O)[C@@H](O)[C@H]2O)c(=O)n1 (stereo in doubt; 5b-l) [listing 2 of 2 here]
 |  | 106 | Nc1ccn([C@@H]2O[C@H](COP(=O)(O)OC(C(=O)Nc3ccccc3)P(=O)(O)O)[C@@H](O)[C@H]2O)c(=O)n1 (stereo in doubt; 5b-s) [listing 1 of 2 here]
69.7 | 393 |  | Nc1ccn([C@@H]2O[C@H](COP(=O)(O)OC(C(=O)Nc3ccccc3)P(=O)(O)O)[C@@H](O)[C@H]2O)c(=O)n1 (stereo in doubt; 5b-s) [listing 2 of 2 here]
 |  | 60 | Nc1ccn([C@@H]2O[C@H](COP(=O)(O)OC(C(=O)N3CCCC3)P(=O)(O)O)[C@@H](O)[C@H]2O)c(=O)n1 (stereo in doubt; 5c-S) [listing 1 of 2 here]
77 | 694 |  | Nc1ccn([C@@H]2O[C@H](COP(=O)(O)OC(C(=O)N3CCCC3)P(=O)(O)O)[C@@H](O)[C@H]2O)c(=O)n1 (stereo in doubt; 5c-S) [listing 2 of 2 here]
 |  | 165 | Nc1ccn([C@@H]2O[C@H](COP(=O)(O)OC(C(=O)N3CCCC3)P(=O)(O)O)[C@@H](O)[C@H]2O)c(=O)n1 (stereo in doubt; 5c-l) [listing 1 of 2 here]
65.7 | 252 |  | Nc1ccn([C@@H]2O[C@H](COP(=O)(O)OC(C(=O)N3CCCC3)P(=O)(O)O)[C@@H](O)[C@H]2O)c(=O)n1 (stereo in doubt; 5c-l) [listing 2 of 2 here]
 |  | 45 | Nc1ccn([C@@H]2O[C@H](COP(=O)(O)OC(C(=O)N3CCCCC3)P(=O)(O)O)[C@@H](O)[C@H]2O)c(=O)n1 (stereo in doubt; 5d-l) [listing 1 of 2 here]
80.3 | 925 |  | Nc1ccn([C@@H]2O[C@H](COP(=O)(O)OC(C(=O)N3CCCCC3)P(=O)(O)O)[C@@H](O)[C@H]2O)c(=O)n1 (stereo in doubt; 5d-l) [listing 2 of 2 here]
 |  | 20 | Nc1ccn([C@@H]2O[C@H](COP(=O)(O)OC(C(=O)N3CCCCC3)P(=O)(O)O)[C@@H](O)[C@H]2O)c(=O)n1 (stereo in doubt; 5d-s) [listing 1 of 2 here]
86.3 | 2080 |  | Nc1ccn([C@@H]2O[C@H](COP(=O)(O)OC(C(=O)N3CCCCC3)P(=O)(O)O)[C@@H](O)[C@H]2O)c(=O)n1 (stereo in doubt; 5d-s) [listing 2 of 2 here]
15.1 |  |  | Nc1ccn([C@@H]2O[C@H](COP(=O)(O)OC(CN3C(=O)CCC3=O)P(=O)(O)O)[C@@H](O)[C@H]2O)c(=O)n1 (stereo in doubt; 5e-l)
 |  | 224 | Nc1ccn([C@@H]2O[C@H](COP(=O)(O)OC(CN3C(=O)CCC3=O)P(=O)(O)O)[C@@H](O)[C@H]2O)c(=O)n1 (stereo in doubt; 5e-s) [listing 1 of 2 here]
58.8 | 186 |  | Nc1ccn([C@@H]2O[C@H](COP(=O)(O)OC(CN3C(=O)CCC3=O)P(=O)(O)O)[C@@H](O)[C@H]2O)c(=O)n1 (stereo in doubt; 5e-s) [listing 2 of 2 here]
14.3 |  |  | Nc1ccn([C@@H]2O[C@H](COP(=O)(O)OC(CN3C(=O)c4ccccc4C3=O)P(=O)(O)O)[C@@H](O)[C@H]2O)c(=O)n1 (stereo in doubt; 5f-l)
34.5 |  |  | Nc1ccn([C@@H]2O[C@H](COP(=O)(O)OC(CN3C(=O)c4ccccc4C3=O)P(=O)(O)O)[C@@H](O)[C@H]2O)c(=O)n1 (stereo in doubt; 5f-s)
